# Measured values pooled from the literature.
# Compare with care: the assays were run in different laboratories.
# Target: Serine/threonine-protein kinase PAK 6 (PAK6, Homo sapiens, UniProt Q9NQU5)
observed,action,method,tested at,quantity,value,SMILES
enzyme activity,inhibitor,,5 µM,remaining activity,92.9%,O=C(Nc1cnn(-c2csc(C(=O)NC3COC3)c2)c1)Nc1c(F)cccc1Cl
cell-free assay,,competition with immobilised ligand,1 µM,remaining binding,100%,CCOCCn1cc(C(=O)Nc2ccc(-n3nc(-c4cccnc4)cc3C(F)(F)F)cn2)ccc1=O
enzyme activity,inhibitor,,0.1 µM,inhibition,1.5%,CC/C(=N\NC(=O)NCc1cccc(O)c1)c1ccc(O)c(C)c1O
enzyme activity,inhibitor,,23.5 nM,remaining activity,84%,Cc1ccc(C(=O)Nc2ccc(CN3CCN(C)CC3)c(C(F)(F)F)c2)cc1C#Cc1cnc2cccnn12
enzyme activity,inhibitor,,10 µM,remaining activity,108%,Oc1cccc(-c2nc(N3CCOCC3)c3oc4ncccc4c3n2)c1
cell-free assay,inhibitor,,0.5 µM,remaining signal,105%,Cc1ccc(Nc2nccc(N(C)c3ccc4c(C)n(C)nc4c3)n2)cc1S(N)(=O)=O
cell-free assay,,competition with immobilised ligand,0.1 µM,remaining binding,100%,CNC(=O)c1ccc(Nc2ncc(C(F)(F)F)c(NCc3nccnc3N(C)S(C)(=O)=O)n2)cc1
enzyme activity,inhibitor,,10 µM,remaining activity,87%,Nc1nc(Nc2ccccc2)sc1C(=O)c1c(F)cccc1F
binding,,,1 µM,remaining binding,87%,N[C@H]1CCN(c2nccc(-c3cnn4ncccc34)n2)C1
cell-free assay,,competition with immobilised ligand,1 µM,remaining binding,100%,CC(C)(O)c1cncc(-c2nc3ccc(F)cc3n2C2CC2)c1
enzyme activity,inhibitor,,10 µM,inhibition,29%,CCN(CC)CCNC(=O)c1c(C)[nH]c(/C=C2\C(=O)Nc3ccc(F)cc32)c1C
cell-free assay,,competition with immobilised ligand,1 µM,remaining binding,86%,O=C1CCc2cc(Nc3cc(OC4CCOCC4)c([N+](=O)[O-])cc3Cl)ccc2N1
enzyme activity,inhibitor,,1 µM,inhibition,< 20%,CCCS(=O)(=O)Nc1ccc(F)c(C(=O)c2c[nH]c3ncc(-c4ccc(Cl)cc4)cc23)c1F
cell-free assay,inhibitor,,20 µM,remaining signal,53%,Nc1ncnc2occ(-c3ccc(NC(=O)Nc4cc(C(F)(F)F)ccc4F)cc3)c12
enzyme activity,inhibitor,,0.3 µM,inhibition,-33%,CNC(=O)c1cc(Oc2ccc(NC(=O)Nc3ccc(Cl)c(C(F)(F)F)c3)cc2)ccn1
enzyme activity,inhibitor,radiometric,10 µM,remaining activity,43%,COc1cc(Nc2cnc(C#N)c(O[C@H](C)CN(C)C)n2)ncc1-c1cnn(C)c1
enzyme activity,inhibitor,radiometric,1 µM,remaining activity,70%,Cc1cnc(NC2CCOCC2)nc1-n1cnc(C(=O)NC(CN)c2cc(F)cc(Cl)c2)c1 (centres unmarked)
enzyme activity,inhibitor,,1 µM,activity vs control,82%,COc1cc(/C=C/C(=O)CC(=O)/C=C/c2ccc(O)c(OC)c2)ccc1O
enzyme activity,inhibitor,radiometric,1 µM,remaining activity,79%,CC(C)(C)c1nc(-c2cccc(NS(=O)(=O)c3c(F)cccc3F)c2F)c(-c2ccnc(N)n2)s1
cell-free assay,,competition with immobilised ligand,1 µM,remaining binding,100%,O=C(NCc1ncc(C(F)(F)F)cc1Cl)c1ccc2c(c1)C1(CCS(=O)(=O)CC1)[C@H](C1CC1)N2S(=O)(=O)c1ccc(F)cc1
enzyme activity,inhibitor,radiometric,5 µM,activity vs control,90%,FC(F)(F)Oc1cccc(-c2cnc3ccc(-c4ccncc4)nn23)c1
enzyme activity,inhibitor,,5 µM,remaining activity,131%,O=C(Nc1cnn(-c2csc(C(=O)NC3COC3)c2)c1)Nc1ccccc1Cl
enzyme activity,inhibitor,,1 µM,inhibition,3%,COc1cc2ncnc(Nc3ccc(Oc4ccccc4)cc3C)c2cc1OC
cell-free assay,,competition with immobilised ligand,1 µM,remaining binding,99%,O=C(O)[C@@H]1[C@@H](Cn2nnc3ccccc3c2=O)CC[C@H]1C(=O)c1ccc(OCCC2CCOCC2)cc1
enzyme activity,inhibitor,,1 µM,activity vs control,108%,Cc1ccc(C(=O)NCc2ccsc2)cc1C#Cc1cn(C(C)C)c2ncnc(N)c12
cell-free assay,,,0.5 µM,remaining signal,97%,O=C1Nc2ccc(Cl)cc2C1=Cc1cc(Cl)c(O)c(Cl)c1
cell-free assay,,competition with immobilised ligand,1 µM,remaining binding,100%,CC(=O)N1CCC(c2ccc(C(=O)NC3=NCCN3)cc2C(F)(F)F)CC1
cell-free assay,,,0.5 µM,remaining signal,101%,Cc1ccc(NC(=O)c2ccc(CN3CCN(C)CC3)cc2)cc1Nc1nc(-c2cccnc2)cs1
cell-free assay,,competition with immobilised ligand,1 µM,remaining binding,77%,CCS(=O)(=O)c1cc2cc(C[C@@](O)(CC(C)(C)c3ccc(F)cc3C(N)=O)C(F)(F)F)[nH]c2cn1
